Screening results from PubChem BioAssay.
IDH1 R132H inh: blocks human IDH1 R132H reductase activity; O75874; diaphorase/resazurin fluorescence, 60 min; inhibition, % at 10 µM; 70,000 compounds, 0.18% hits; AID 624101; in the data active = inhibition above about 34%; inconclusive = no clear call, values can overlap the other calls; inactive = below about 11%;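 note: 0% = DMSO and 100% = no enzyme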
KDM4C inh: KDM4C (human) demethylase inhibition. GST-KDM4C 2-372, H3K9me3 peptide, LANCE TR-FRET. inhibition, % at 12.5 µM. 96,000 compounds, 0.15% hits. AID 720574;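 active = mean replicate inhibition above about 25%, with at least 55% of replicates also reaching it, limit read from the data, passing the limit was not always enough; inconclusive = only one of those two conditions met; inactive = neither condition met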
Target sequence (Q9H3R0 2-372 limits assumed): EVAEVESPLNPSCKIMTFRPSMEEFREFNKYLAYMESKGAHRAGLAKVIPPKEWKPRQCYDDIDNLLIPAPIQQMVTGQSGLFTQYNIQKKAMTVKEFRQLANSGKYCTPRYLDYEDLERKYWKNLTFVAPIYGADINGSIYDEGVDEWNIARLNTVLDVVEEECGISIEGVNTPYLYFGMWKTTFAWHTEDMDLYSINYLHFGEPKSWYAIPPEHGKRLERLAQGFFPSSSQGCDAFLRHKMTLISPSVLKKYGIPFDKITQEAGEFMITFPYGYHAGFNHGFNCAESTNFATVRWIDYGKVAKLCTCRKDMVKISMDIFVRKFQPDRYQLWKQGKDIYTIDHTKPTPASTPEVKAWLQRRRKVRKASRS
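System: N-terminal GST-fused human GASC-1 (KDM4C) fragment, residues 2-372; amount: enzyme final amount 10 nM; incubation: reaction 30 min RT, detection step 1 h RT; medium: HEPES buffer, pH 7.5, plus ascorbate; technique: LANCE TR-FRET, Eu antibody, ULight-streptavidin, EDTA, ex 340 nm, em 618/671 nm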
T cruzi growth-1: inhibitors of T. cruzi proliferation. T. cruzi beta-gal in NIH3T3, GalScreen luminescence, 90 h. inhibition, % at 8.34 µM. 77,000 compounds, 5.9% hits. AID 624255;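 active = mean inhibition above about 93%, with at least 55% of replicates each passing it, limit read from the data, passing the limit was not always enough; inconclusive = only one of those two conditions holds; inactive = neither condition holds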
T cruzi growth-2: blocks T. cruzi growth in NIH3T3 host cells; shares compounds with T cruzi growth-1; T. cruzi beta-gal in NIH3T3, GalScreen luminescence, 90 h; inhibition, % at 8.35 µM; 5,600 compounds, 72% hits; AID 651739;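 active = mean replicate inhibition above about 95% and at least 55% of replicates individually reaching it, limit read from the data; inconclusive = only one of the two criteria is met; inactive = neither criterion is met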
T cruzi growth-3: Trypanosoma cruzi proliferation inhibition | shares compounds with T cruzi growth-1 | T. cruzi beta-gal in NIH3T3, GalScreen luminescence, 90 h | inhibition, % at 2.09 µM | 5,600 compounds, 21% hits | AID 651740;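 active = mean inhibition above about 95%, with at least 55% of replicates also reaching it, limit read from the data; inconclusive = meets just one of the two conditions; inactive = meets neither condition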;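 note: plate controls were neutral control median for no effect and positive control median for full effect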
NIH3T3 tox: kills mouse NIH/3T3 fibroblasts | cytotoxicity (signal decrease), % at 8.35 µM | 5,600 compounds, 14% hits | NIH/3T3 viability, CellTiter-Glo ATP luminescence, 90 h | AID 651742 | shares compounds with T cruzi growth-1;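 active = mean signal decrease across replicates above about 35% based on untreated-well scatter, with enough replicates individually passing, limit read from the data; inconclusive = no rule stated though some were filed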;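 note: 0% = median of neutral control wells and 100% = median of positive control wells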
3T3 cytotox 2: NIH/3T3 (mouse) viability loss. AID 651744. NIH/3T3 viability, CellTiter-Glo ATP luminescence, 90 h. inhibition, % at 24.9 µM. 5,600 compounds, 56% hits. shares compounds with T cruzi growth-1;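 active = mean loss of cell viability signal at or above a set limit, and enough replicates individually reaching it; inconclusive = meets only the mean limit or only the replicate share; inactive = meets neither condition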;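 note: 0% = median of neutral control wells and 100% = median of positive control wells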
The depositor's hits bear a star; u = inconclusive; x = not tested or not shown; + = active, no number. The entries come from a sample that favours hits as a whole.

SMILES	IDH1 R132H inh	KDM4C inh	T cruzi growth-1	T cruzi growth-2	T cruzi growth-3	NIH3T3 tox	3T3 cytotox 2
O=C(NCc1cccnc1)c1cc2cc(Cl)ccc2oc1=O	1	x	x	x	x	x	x
CN(C)C(=O)c1cccc(-c2ccc3c(c2)[C@@H]2[C@@H](CCN2S(=O)(=O)c2ccccc2)[C@@H](CO)N3)c1	x	-1	108*	104*	u	5	21
COC(=O)[C@@H]1[C@@H](CO)[C@@H]2Cn3c(ccc(-c4ccccc4)c3=O)[C@@H]2N1Cc1cccc(F)c1	x	7	u	26	-17	-8	-1
COc1ccccc1C#Cc1ccc2c(c1)[C@@H]1[C@@H](CCN1C(=O)c1ccccc1)[C@H](CO)N2	x	-2	x	x	x	x	x
CC(=O)N(C)C[C@@H]1Oc2cc(C#Cc3ccccc3F)ccc2S(=O)(=O)N([C@H](C)CO)C[C@@H]1C	0	1	67	x	x	x	x
O=C(Nc1ccccc1C(=O)O)c1cccc(S(=O)(=O)Nc2ccccc2Cl)c1	-1	x	x	x	x	x	x
C[C@@H]1CCCCO[C@@H](CN(C)C(=O)Nc2ccc(C(F)(F)F)cc2)[C@H](C)CN([C@@H](C)CO)C(=O)c2cc(NC(=O)NC3CCCCC3)ccc2O1	-1	10	u	101*	84	3	-6
Cc1ccc(S(=O)(=O)N(C)C[C@@H]2Oc3cc(Br)ccc3S(=O)(=O)N([C@@H](C)CO)C[C@H]2C)cc1	-2	-2	x	x	x	x	x
CCOc1ccccc1NC(=O)CSc1nc2ccccc2c(=O)n1-c1cccc(C(F)(F)F)c1	0	x	x	x	x	x	x
CCc1cnc(N2[C@H](C#N)[C@@H](c3ccc(C4=CCCCC4)cc3)[C@@H]2CO)s1	x	0	86	x	x	x	x
O=S(=O)(Cc1ccccc1)N1CCCCN2[C@@H](CO)[C@H](c3ccc(-c4cncnc4)cc3)[C@@H]2C1	x	1	85	x	x	x	x
CCNC(=O)[C@H]1[C@H](CO)[C@H]2Cn3c(cccc3=O)[C@H]2N1CC1CCCCC1	x	-1	+	39	8	0	-1
CC(C)C(=O)Nc1ccc(C(=O)NCc2ccco2)cc1	1	x	x	x	x	x	x
C[C@@H]1CCCCO[C@@H](CN(C)S(=O)(=O)c2ccc(Cl)cc2)[C@@H](C)CN([C@H](C)CO)C(=O)c2cc(NC(=O)Nc3ccc4c(c3)OCO4)ccc2O1	x	1	72	x	x	x	x
CC(C)NC(=O)N1[C@@H](C#N)[C@@H](c2ccc(C#CC3CCCC3)cc2)[C@@H]1CO	x	0	105*	101*	77	8	27*
CCC(=O)N1C[C@H](C)[C@@H](OC)CN(C)C(=O)c2ccc(NC(=O)c3ccccc3)cc2OC[C@@H]1C	0	0	108*	8	-2	18	6
COc1ccccc1NC(=O)N1CCCCN2[C@H](C1)[C@H](c1ccc(-c3cccc(C)c3)cc1)[C@@H]2CO	x	0	92	x	x	x	x
O=C(C[C@H]1CC[C@H]2[C@@H](COC[C@H](O)CN2C(=O)Nc2cc(Cl)cc(Cl)c2)O1)N1CCCCC1	x	0	99*	109*	39	11	20
CC1(C)C[C@H]2C3=CCC4[C@@]5(C)CC[C@H](O[C@@H]6O[C@H](CO)[C@@H](O)[C@H](O)[C@H]6O)C(C)(C)C5CC[C@@]4(C)[C@]3(C)CC[C@@]2(C(=O)O[C@@H]2O[C@H](CO)[C@@H](O)[C@H](O)[C@H]2O)CC1O (stereo partly specified)	0	x	x	x	x	x	x
O=C(c1ccc(F)cc1)N1CC[C@@H]2[C@H]1c1cc(-c3ccccc3F)ccc1N[C@@H]2CO	x	0	100*	95*	70	10	103*
N#Cc1cccc(-c2ccc([C@@H]3[C@@H](CO)N4CCCCN(C(=O)Nc5ccccc5)C[C@@H]34)cc2)c1	x	0	108*	107*	70	42*	93*
CN(C)CCN(C)Cc1cc([N+](=O)[O-])ccc1O	1	x	x	x	x	x	x
C[C@@]12C[C@]3(O)O[C@H](O1)[C@]1(COC(=O)c4ccccc4)[C@H]3C[C@@]12O[C@@H]1O[C@H](CO)[C@@H](O)[C@H](O)[C@H]1O	0	x	x	x	x	x	x
COCC#Cc1ccc2c(c1)O[C@@H](CN(C)Cc1ccncc1)[C@@H](C)CN([C@H](C)CO)S2(=O)=O	0	-1	u	105*	72	10	8
O=C(CSc1ccccc1)Nc1ccc(C(=O)Nc2ccc(Br)cc2C(=O)O)cc1	1	x	x	x	x	x	x
SMILES	IDH1 R132H inh	KDM4C inh	T cruzi growth-1	T cruzi growth-2	T cruzi growth-3	NIH3T3 tox	3T3 cytotox 2
C=C[C@](C)(O)CC/C=C(\C)C(=O)O[C@@H]1[C@@H]2O[C@]2(C)[C@H]2[C@H](O[C@@H]3O[C@H](CO)[C@@H](O)[C@H](O)[C@H]3O)OC=C[C@@]12OC(=O)/C(C)=C/CC[C@](C)(O)C=C	0	x	x	x	x	x	x
C[C@H](CO)N1C[C@H](C)[C@@H](CN(C)Cc2ccc3c(c2)OCO3)Oc2ccc(NC(=O)Nc3cccc4ccccc34)cc2CC1=O	0	-1	109*	101*	104*	41*	52*
CCCC#Cc1ccc([C@H]2[C@H]3CN(S(=O)(=O)c4ccccc4C)CCCCN3[C@H]2CO)cc1	x	-3	65	x	x	x	x
O=c1c2ccccc2nc(CSc2nc(C3CC3)nc3ccccc23)n1-c1ccccc1	0	x	x	x	x	x	x
CC(C)NC(=O)Nc1ccc2c(c1)CC(=O)N([C@@H](C)CO)C[C@@H](C)[C@H](CN(C)S(=O)(=O)c1ccc(Cl)cc1)O2	0	0	42	x	x	x	x
CC1Sc2ccc(Cl)cc2C(=O)/C1=C/N(C)C (stereo unspecified)	-1	x	x	x	x	x	x
C[C@@H]1CCCCO[C@@H](CN(C)S(=O)(=O)c2ccccc2)[C@@H](C)CN([C@@H](C)CO)C(=O)c2cc(NS(=O)(=O)c3ccccc3)ccc2O1	2	0	-16	x	x	x	x
COC(=O)c1csc(S(=O)(=O)N=S(C)(=O)c2cccs2)c1OC (stereo unspecified)	-1	x	x	x	x	x	x
COc1ccc(C#Cc2ccc([C@H]3[C@H]4CN(C(=O)Nc5ccc(F)cc5)CCCCN4[C@H]3CO)cc2)cc1	x	-3	79	x	x	x	x
CCc1cc2c3c(c(=O)oc2cc1OCc1cc(C(=O)O)oc1C)CCCC3	4	x	x	x	x	x	x
COc1ccccc1NC(=O)N1CCCCN2[C@H](CO)[C@H](c3ccc(-c4ccccc4)cc3)[C@@H]2C1	x	x	111*	105*	93	18	32*
C[C@@H]1CN([C@H](C)CO)S(=O)(=O)c2ccc(C#CC3CCCC3)cc2O[C@H]1CN(C)Cc1cncnc1	-1	18	x	x	x	x	x
COc1cccc(-c2ccc3c(c2)[C@@H]2[C@@H](CCN2C(=O)C2CCOCC2)[C@@H](CO)N3)c1	x	3	103*	101*	u	13	17
CS(=O)(=O)N(CC(=O)Nc1ccccc1C(F)(F)F)c1cccc(F)c1	0	x	x	x	x	x	x
CCCC#Cc1ccc2c(c1)O[C@@H](CN(C)C(=O)C1CCC1)[C@H](C)CN([C@H](C)CO)S2(=O)=O	-1	0	87	x	x	x	x
OC[C@H]1[C@H](c2ccc(C#CC3CC3)cc2)[C@@H]2CN(CCC(F)(F)F)CCCCN12	x	x	90	x	x	x	x
Cc1ccc(-c2noc(CSc3nc(C)cc(C)n3)n2)cc1	-1	x	x	x	x	x	x
CCN1CCN(C(=O)C(C)N(c2ccccc2)S(C)(=O)=O)CC1 (stereo unspecified)	2	x	x	x	x	x	x
O=c1c(C=Nc2ccccc2)c(O)c2c(n1-c1ccccc1)CCCC2	11	x	x	x	x	x	x
